A selection: hits, their analogues and other compounds. The true share with any hit is near 1.4%.
FID counter = displaces DNA intercalator in HCV helicase counter-screen; DNA fluorescent intercalator displacement, fluorescence; inhibition, % at 7.9 µM; 290,000 tested, 0.17% active; AID 1845; in the data active = inhibition above about 37%;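 note: 0% = vehicle and 100% = reference compound; higher means more ethidium bromide displaced from hairpin DNA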
PLC-gamma1 inh = PLC-gamma1 (human) inhibition, primary screen; purified PLC-gamma1, fluorogenic substrate, fluorescence; inhibition, % at 12.2 µM; 370,000 tested, 0.84% active; AID 720700; in the data active = inhibition above about 9.5%
Target sequence (P19174 whole entry, looked up): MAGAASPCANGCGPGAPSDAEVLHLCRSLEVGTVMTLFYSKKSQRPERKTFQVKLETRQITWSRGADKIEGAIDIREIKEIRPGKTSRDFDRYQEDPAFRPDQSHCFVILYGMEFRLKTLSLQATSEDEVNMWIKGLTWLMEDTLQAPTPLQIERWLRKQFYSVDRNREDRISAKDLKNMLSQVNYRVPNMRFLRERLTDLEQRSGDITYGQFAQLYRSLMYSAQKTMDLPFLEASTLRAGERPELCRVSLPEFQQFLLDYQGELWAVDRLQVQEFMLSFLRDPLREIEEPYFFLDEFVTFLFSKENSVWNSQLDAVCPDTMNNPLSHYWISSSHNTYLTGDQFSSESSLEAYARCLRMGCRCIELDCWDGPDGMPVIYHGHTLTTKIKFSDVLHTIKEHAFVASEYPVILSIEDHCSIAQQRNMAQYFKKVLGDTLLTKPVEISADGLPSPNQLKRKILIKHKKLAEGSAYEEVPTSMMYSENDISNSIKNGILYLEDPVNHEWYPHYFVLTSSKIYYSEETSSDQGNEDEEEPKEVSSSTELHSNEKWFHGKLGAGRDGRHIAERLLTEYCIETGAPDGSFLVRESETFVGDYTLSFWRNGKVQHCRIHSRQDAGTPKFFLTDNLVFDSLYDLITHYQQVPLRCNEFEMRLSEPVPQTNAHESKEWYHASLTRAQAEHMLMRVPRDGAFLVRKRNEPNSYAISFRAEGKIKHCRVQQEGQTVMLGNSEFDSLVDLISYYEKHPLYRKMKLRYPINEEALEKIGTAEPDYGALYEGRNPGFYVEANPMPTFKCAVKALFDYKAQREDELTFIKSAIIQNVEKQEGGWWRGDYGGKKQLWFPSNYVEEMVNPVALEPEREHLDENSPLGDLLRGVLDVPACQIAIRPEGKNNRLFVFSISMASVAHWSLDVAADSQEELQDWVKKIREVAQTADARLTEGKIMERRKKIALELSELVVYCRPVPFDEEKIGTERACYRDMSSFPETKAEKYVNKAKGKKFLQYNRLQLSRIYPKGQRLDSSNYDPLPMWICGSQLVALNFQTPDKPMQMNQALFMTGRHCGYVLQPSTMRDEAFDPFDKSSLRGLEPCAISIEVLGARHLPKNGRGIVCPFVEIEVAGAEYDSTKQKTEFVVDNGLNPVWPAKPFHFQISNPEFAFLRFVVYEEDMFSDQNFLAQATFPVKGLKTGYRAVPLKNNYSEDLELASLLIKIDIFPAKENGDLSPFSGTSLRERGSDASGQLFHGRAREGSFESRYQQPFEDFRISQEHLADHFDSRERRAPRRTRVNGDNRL
DDE Tn6 FP inh = DD(E)-Tn6 binding inhibition, primary FP screen; Fibrin DD(E) TRITC-Tn6 fluorescence polarization displacement; AID 720509; 370,000 tested, 0.21% active; inhibition, % at 8.3 µM;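 active = inhibition above a per-campaign cutoff: mean of compounds within control limits plus 3 SD, cut at about 15% in these data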;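 note: 0% = median of all compound wells on the plate and 100% = blocking peptide control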
Tn7 DDE FP = inhibitors of Tn7 peptide binding to human fibrin DD(E). P02675. FP displacement of FITC-Tn7 peptide from fibrin DD(E); 0% = median of compound wells per plate. inhibition, % at 8.3 µM. 370,000 tested, 0.13% active;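 active = inhibition above the mean of compounds falling within the control limits plus 3 SD of them, cut at about 14% in these data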;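 note: 0% = plate median of compound wells and 100% = 10 µM Aha-Tn7 peptide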
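Assay system: Human clot-derived fibrin DD(E) complex | Buffer or medium: Tris/NaCl/CaCl2 buffer, pH 7.8 | Repeats: One replicate per compound | Benchmarks: Aha-Tn7 high control | Measure: % inhibition scaled between sample-field median and high-control FP | Schedule: 10 min plus 3 h, room temperature | Signal: Fluorescence polarization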
PLC-beta3 inh = PLC-beta3 (human) inhibition, primary screen; Purified PLC-beta3, fluorogenic substrate, fluorescence; inhibition, % at 12.2 µM; 370,000 tested, 0.18% active; AID 720704; in the data active = inhibition above about 11%;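 note: 0% = median of compound wells on plate and 100% = full blocker control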
Tn7 DDE conf = confirmation of inhibitors of Tn7 binding to human fibrin DD(E) | shares compounds with Tn7 DDE FP | 460 tested, 5% active | FP displacement of TRITC-Tn7 peptide from DD(E); 0% set at plate's compound-well median | inhibition, % at 8.3 µM;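 active = inhibition above the campaign cutoff, the mean of compounds within control limits plus 3 SD, cut at about 14% in these data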;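 note: 100% = median FP of high control wells holding Aha-Tn7 inhibitor peptide; displacers lower polarization since freed probe rises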
Tn7 DDE ctr = DD(E)-Tn7 binding inhibition, counter-screen. fibrin DD(E), TRITC-Tn7 probe displacement, fluorescence polarization. inhibition, % at 8.3 µM. 460 tested, 3% active. shares compounds with Tn7 DDE FP;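 active = inhibition above the cutoff, the mean of compounds lying between the control bounds plus 3 SD of those compounds, cut at about 17% in these data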;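 note: 0% = median of compound sample wells and 100% = excess unlabeled Aha-Tn7 peptide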
Numbers without * were called inactive; i = inactive; nt = not tested or not shown; + = active, no number.

SMILES	FID counter	PLC-gamma1 inh	DDE Tn6 FP inh	Tn7 DDE FP	PLC-beta3 inh	Tn7 DDE conf	Tn7 DDE ctr
Cc1cc(C)c(S(N)(=O)=O)c(C)c1N(C)S(=O)(=O)c1ccccc1	-9	3	-3	-1	2	nt	nt
O=[N+]([O-])c1cccc(S(=O)(=O)N2CN(c3ccc(Br)cc3)c3nc4ccccc4nc32)c1	nt	-48	-6	17*	-52	8	1
O=c1[nH]c(-[n+]2ccccc2)c(/C=N/NC([S-])=Nc2ccccc2)s1	0	0	-2	15*	-8	10	6
N#C/C(=C\c1ccc(OCc2ccc(Br)cc2)cc1)C(=O)Nc1cccc(C(=O)O)c1	-14	-1	-6	6	-6	nt	nt
O=C(OCc1cccc([N+](=O)[O-])c1)c1ccc[nH]c1=O	1	3	-2	-5	-1	nt	nt
CCc1nc2ccc(C(=O)NCc3ccc(C)o3)cc2nc1CC	-28	2	-1	6	-8	nt	nt
C=C(C)C1CC=C(C)/C(=N/NC(=O)c2ccc(NC(=O)CCC)cc2)C1 (configuration not stated)	-15	-2	6	14*	-6	8	3
COc1ccc(/C=N/c2c(-c3ccco3)nc3ccccn23)cc1OC	-4	-116	-5	15*	-165	8	3
COc1cc(C2c3cc4c(cc3OC(NCc3ccccc3)C2C)OCO4)cc(OC)c1OC (configuration not stated)	nt	-2	2	14*	-1	-2	-3
CCN(CC)CCCNc1ccc2ncn3c4ccc(O)cc4c(=O)c1c23	nt	i	4	40*	i	13	-4
CC1(C(=O)NS(=O)(=O)Cc2cccc(Cl)c2)CCN1C(=O)CCc1ccccc1 (configuration not stated)	nt	-3	1	-8	-7	nt	nt
COc1ccccc1OCC(=O)NC1CCCCCC1	-16	1	1	-4	0	nt	nt
COc1ccc(-c2cc(C(=O)Nc3cc(C)nn3-c3ccccc3)no2)cc1	0	1	14	0	0	nt	nt
COc1ccccc1CCC(=O)Nc1nccs1	-4	1	3	1	-7	nt	nt
Cc1cc(C)c2nc(C)cc(N/N=C/c3ccc(O)cc3)c2c1	48*	-101	-15	-8	-111	nt	nt
COc1cccc2cc(-c3ccnc(N)n3)oc12	0	-313	7	4	-435	nt	nt
Cc1ccc(CSc2nnc3ccc(-c4ccncc4)nn23)cc1	-10	-50	2	14*	-81	0	-1
CC(CCc1ccco1)NC(=O)Cn1ncc2c(=O)oc3ccccc3c21 (configuration not stated)	-1	-3	-6	15*	-2	0	-4
COc1ccccc1-c1cc(N)n(S(=O)(=O)c2ccc(F)c(C)c2)n1	-7	2	6	14*	-1	-2	-8
COc1cccc2c1C(=O)c1c(O)c3c(c(O)c1C2=O)C[C@](O)(C(C)=O)C[C@H]3O[C@@H]1C[C@@H](N)[C@@H](O)[C@@H](C)O1	nt	-100	+	25*	-144	nt	nt
c1ccc(CN2CCC(Nc3nc(-c4ccccc4)nc4ccccc34)CC2)cc1	42*	-1	0	-12	-1	nt	nt
COc1ccc2c(CC(=O)O)cc(=O)oc2c1	-2	-28	4	15*	-48	0	-3
Cc1ccc(C(=O)Oc2cccc(-n3cnnn3)c2)cc1	-12	0	-2	6	1	nt	nt
CCCCn1c(=O)n(CC(=O)Nc2c(CC)cccc2CC)c(=O)c2c1nc(CO)n2CCC	-14	2	-3	-5	4	nt	nt
CCCCCCCCOc1ccc(C(=O)O)cc1	nt	1	3	5	-1	nt	nt
SMILES	FID counter	PLC-gamma1 inh	DDE Tn6 FP inh	Tn7 DDE FP	PLC-beta3 inh	Tn7 DDE conf	Tn7 DDE ctr
CCC(C)NC(=O)CO/N=C/c1ccc(C(=O)OC)cc1 (configuration not stated)	-5	2	-1	-1	1	nt	nt
C/C(=N\NC(=O)CSCc1ccc(Cl)cc1)c1ccc2c(c1)OCCO2	-6	-1	3	14*	-4	3	-2
COc1ccc(CC(=O)NCc2n[nH]c(=S)n2-c2ccccc2OC)cc1	-7	-3	2	15*	0	-4	-16
COc1cccc2cc(/C(=N/O)c3ccc(Br)cc3)oc12	-10	5	-5	-10	-3	nt	nt
CC(=O)c1c(C)oc2ccc(NS(=O)(=O)c3ccc(O)c(C(=O)O)c3)cc12	-26	11*	-11	0	4	nt	nt
Cc1ccc(F)cc1S(=O)(=O)NCc1ccc(N2CCN(C)CC2)cc1	12	-1	0	-2	2	nt	nt
Cc1ccc(S(=O)(=O)N(C)C)cc1NC(=O)[C@H](Cc1ccccc1)N1C(=O)c2ccccc2C1=O	-12	2	5	-3	3	nt	nt
COc1ccc(NC(=O)C[C@H]2C(=O)N(c3ccc(Br)cc3)C[C@@H]2c2ccc(OC)cc2)cc1	nt	-8	9	14*	-14	5	0
CNCCC1Sc2ccccc2Oc2ccccc21 (configuration not stated)	23	2	9	14*	5	-1	-2
O=C1NC(=O)C2(N1)C(=O)c1cccc3cccc2c13 (configuration not stated)	nt	-303	39*	4	-376	nt	nt
CCOc1cc(C(=O)Nc2nnc(CC)s2)ccc1OCC(=O)N1CCOCC1	-24	0	0	0	0	nt	nt
Cc1cnc(CNC(=O)c2csc(COCCO)n2)cn1	nt	3	11	3	0	nt	nt
O=C(O)C1CCCCC1C(=O)NCCCN1CCCC1=O (configuration not stated)	-2	-1	-2	-9	-3	nt	nt
CCP(=O)(c1ccccc1)C(C)(C)O (configuration not stated)	-4	1	-1	-5	-350	nt	nt
C=C1C[C@H]2[C@@H]3C=C(C)C4=CC(=O)CC[C@]4(C)[C@H]3CC[C@]2(C)[C@@]1(OC(C)=O)C(C)=O	nt	-2	1	12	-2	nt	nt
Cc1ccc(NC2CCCN(C(=O)CCN3CCCCO3)C2)cc1C (configuration not stated)	-16	12*	-5	6	3	nt	nt
CC(C)c1nnc(N2C(=O)C(O)=C(C(=O)c3cccs3)C2c2ccccc2)s1 (configuration not stated)	-2	-184	-6	30*	-180	3	0
CN(C)c1ccc(/C=N/NC(=O)c2ccc(CN3CCOCC3)cc2)cc1Br	-8	-106	-3	14*	-112	0	1
